In ChEMBL document CHEMBL2157922, “Synthesis and antifungal activity of diverse C-2 pyridinyl and pyridinylvinyl substituted quinolines” (2012):
≈ marks a conversion by molar mass, not a printed value.

Columns and labels:
[1] = tested on: Candida albicans; assay: Antifungal activity against Candida albicans ATCC 10231 after 48 hrs by broth microdilution technique; assay type: functional; conditions: ATCC 10231, 48 h
Procedure, shortened: (§1)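 Yeasts were tested by CLSI broth microdilution in RPMI-1640 buffered to pH 7.0 with MOPS, with compound from 250 down to 0.98 in DMSO stocks. Trays were held at 30 °C in a moist, dark chamber. MIC100, the lowest concentration giving total visual inhibition against the growth control, was read by eye at 48 h.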

[2] = tested on: Saccharomyces cerevisiae; assay: Antifungal activity against Saccharomyces cerevisiae ATCC 9763 after 48 hrs by broth microdilution technique; assay type: functional; conditions: ATCC 9763, 48 h; procedure, shortened: as §1
[3] = tested on: Cryptococcus neoformans; assay: Antifungal activity against Cryptococcus neoformans ATCC 32264 after 48 hrs by broth microdilution technique; assay type: functional; conditions: ATCC 32264, 48 h; procedure, shortened: as §1
[4] = tested on: Aspergillus fumigatus; assay: Antifungal activity against Aspergillus fumigatus ATCC 26934 after 48 hrs by broth microdilution technique; assay type: functional; conditions: ATCC 26934, 48 h
Procedure, shortened: (§2)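 Moulds and dermatophytes were run by CLSI broth microdilution in MOPS-buffered RPMI-1640 at pH 7.0. Aspergillus was incubated at 30 °C and dermatophytes at 28–30 °C, in a moist, dark chamber. MIC100, the lowest concentration with no visible growth, was read visually at a time set by growth of the control fungus.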

[5] = tested on: Aspergillus flavus; assay: Antifungal activity against Aspergillus flavus ATCC 9170 after 48 hrs by broth microdilution technique; assay type: functional; conditions: ATCC 9170, 48 h; procedure, shortened: as §2
[6] = tested on: Aspergillus niger; assay: Antifungal activity against Aspergillus niger ATCC 9029 after 48 hrs by broth microdilution technique; assay type: functional; conditions: ATCC 9029, 48 h; procedure, shortened: as §2
[7] = tested on: Nannizzia gypsea; assay: Antifungal activity against Microsporum gypseum CCC 115 after 48 hrs by broth microdilution technique; assay type: functional; conditions: CCC 115, 48 h; procedure, shortened: as §2
[8] = tested on: Trichophyton rubrum; assay: Antifungal activity against Trichophyton rubrum CCC 113 after 48 hrs by broth microdilution technique; assay type: functional; conditions: CCC 113, 48 h
[9] = tested on: Trichophyton mentagrophytes; assay: Antifungal activity against Trichophyton mentagrophytes ATCC 9972 after 48 hrs by broth microdilution technique; assay type: functional; conditions: ATCC 9972, 48 h; procedure, shortened: as §2
[10] = tested on: Candida albicans; assay: Antifungal activity against Candida albicans CCC 125 after 48 hrs by broth microdilution technique; assay type: functional; conditions: CCC 125, 48 h
[11] = tested on: Candida albicans; assay: Antifungal activity against Candida albicans CCC 126 after 48 hrs by broth microdilution technique; assay type: functional; conditions: CCC 126, 48 h
[12] = tested on: Candida albicans; assay: Antifungal activity against Candida albicans CCC 127 after 48 hrs by broth microdilution technique; assay type: functional; conditions: CCC 127, 48 h
[13] = tested on: Candida albicans; assay: Antifungal activity against Candida albicans CCC 128 after 48 hrs by broth microdilution technique; assay type: functional; conditions: CCC 128, 48 h
[14] = tested on: Candida albicans; assay: Antifungal activity against Candida albicans CCC 129 after 48 hrs by broth microdilution technique; assay type: functional; conditions: CCC 129, 48 h
[15] = tested on: Candida albicans; assay: Antifungal activity against Candida albicans CCC 130 after 48 hrs by broth microdilution technique; assay type: functional; conditions: CCC 130, 48 h
[16] = tested on: Nakaseomyces glabratus; assay: Antifungal activity against Candida glabrata CCC 115 after 48 hrs by broth microdilution technique; assay type: functional; conditions: CCC 115, 48 h
[17] = tested on: Candida parapsilosis; assay: Antifungal activity against Candida parapsilosis CCC 124 after 48 hrs by broth microdilution technique; assay type: functional; conditions: Lodderomyces parapsilosis, CCC 124, 48 h
[18] = tested on: Pichia kudriavzevii; assay: Antifungal activity against Candida krusei CCC 117 after 48 hrs by broth microdilution technique; assay type: functional; conditions: CCC 117, 48 h
[19] = tested on: Candida tropicalis; assay: Antifungal activity against Candida tropicalis CCC 131 after 48 hrs by broth microdilution technique; assay type: functional; conditions: CCC 131, 48 h
[20] = tested on: Cryptococcus neoformans; assay: Antifungal activity against Cryptococcus neoformans IM 983040 after 48 hrs by broth microdilution technique; assay type: functional; conditions: IM 983040, 48 h
Procedure, shortened: (§3)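 C. neoformans was tested by 96-well RPMI-1640 microdilution, with DMSO-matched growth and sterility control wells. Plates were incubated 48 h at 30 °C in a moist, dark chamber and read at OD405. % inhibition = 100 − (CTW − SCW)/(GCW − SCW), in duplicate. For the clinical isolates, MIC80 and MIC50 are the lowest concentrations giving 80% and 50% inhibition.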

[21] = tested on: Cryptococcus neoformans; assay: Antifungal activity against Cryptococcus neoformans IM 972724 after 48 hrs by broth microdilution technique; assay type: functional; conditions: IM 972724, 48 h; procedure, shortened: as §3
[22] = tested on: Cryptococcus neoformans; assay: Antifungal activity against Cryptococcus neoformans IM 042074 after 48 hrs by broth microdilution technique; assay type: functional; conditions: IM 042074, 48 h; procedure, shortened: as §3
[23] = tested on: Cryptococcus neoformans; assay: Antifungal activity against Cryptococcus neoformans IM 983036 after 48 hrs by broth microdilution technique; assay type: functional; conditions: IM 983036, 48 h; procedure, shortened: as §3
[24] = tested on: Cryptococcus neoformans; assay: Antifungal activity against Cryptococcus neoformans IM 00319 after 48 hrs by broth microdilution technique; assay type: functional; conditions: IM 00319, 48 h; procedure, shortened: as §3
[25] = tested on: Cryptococcus neoformans; assay: Antifungal activity against Cryptococcus neoformans IM 972751 after 48 hrs by broth microdilution technique; assay type: functional; conditions: IM 972751, 48 h; procedure, shortened: as §3
[26] = tested on: Cryptococcus neoformans; assay: Antifungal activity against Cryptococcus neoformans ATCC 32264 at 31.2 ug/ml after 48 hrs; assay type: functional; conditions: ATCC 32264, 48 h; procedure, shortened: as §3
[27] = tested on: Candida albicans; assay: Antifungal activity against Candida albicans ATCC 10231 at 31.2 ug/ml after 24 hrs; assay type: functional; conditions: ATCC 10231, 24 h
Procedure, shortened: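 C. albicans was grown in 96-well RPMI-1640 broth microdilution with compound wells diluted from DMSO stocks. Growth wells with matched DMSO and sterility wells were included. After 24 h at 30 °C in a moist, dark chamber, OD405 was read. % inhibition = 100 − (CTW − SCW)/(GCW − SCW) OD, done in duplicate.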

[28] = tested on: Candida albicans; assay: Antifungal activity against Candida albicans CCC 130 after 24 hrs by broth microdilution technique; conditions: CCC 130, 24 h

Fc1ccc2nc(/C=C/c3ccccn3)ccc2c1
MFC [1]: > 250 µg/mL | MIC [1]: 125 µg/mL (≈ 499 µM) | MIC50 [1]: 15.6 µg/mL (≈ 62.3 µM) | MIC80 [1]: 31.2 µg/mL (≈ 125 µM) | MFC [2]: > 250 µg/mL | MIC [2]: 250 µg/mL (≈ 999 µM) | MFC [3]: > 250 µg/mL | MIC [3]: 125 µg/mL (≈ 499 µM) | MIC50 [3]: 15.6 µg/mL (≈ 62.3 µM) | MIC80 [3]: 31.2 µg/mL (≈ 125 µM) | MFC [4]: > 250 µg/mL | MIC [4]: 250 µg/mL (≈ 999 µM) | MFC [5]: > 250 µg/mL | MIC [5]: 250 µg/mL (≈ 999 µM) | MIC [6]: > 250 µg/mL | MFC [7]: > 250 µg/mL | MIC [7]: 125 µg/mL (≈ 499 µM) | MFC [8]: > 250 µg/mL | MIC [8]: 125 µg/mL (≈ 499 µM) | MFC [9]: > 250 µg/mL | MIC [9]: 125 µg/mL (≈ 499 µM) | MIC50 [10]: 15.6 µg/mL (≈ 62.3 µM) | MIC80 [10]: 31.2 µg/mL (≈ 125 µM) | MIC50 [11]: 62.5 µg/mL (≈ 250 µM) | MIC80 [11]: 62.5 µg/mL (≈ 250 µM) | MIC50 [12]: 31.2 µg/mL (≈ 125 µM) | MIC80 [12]: 62.5 µg/mL (≈ 250 µM) | MIC50 [13]: 31.2 µg/mL (≈ 125 µM) | MIC80 [13]: 62.5 µg/mL (≈ 250 µM) | MIC50 [14]: 31.2 µg/mL (≈ 125 µM) | MIC80 [14]: 62.5 µg/mL (≈ 250 µM) | MIC80 [15]: 31.2 µg/mL (≈ 125 µM) | MIC50 [16]: 15.6 µg/mL (≈ 62.3 µM) | MIC80 [16]: 31.2 µg/mL (≈ 125 µM) | MIC50 [17]: 7.8 µg/mL (≈ 31.2 µM) | MIC80 [17]: 15.6 µg/mL (≈ 62.3 µM) | MIC50 [18]: 15.6 µg/mL (≈ 62.3 µM) | MIC80 [18]: 31.2 µg/mL (≈ 125 µM) | MIC50 [19]: 62.5 µg/mL (≈ 250 µM) | MIC80 [19]: 125 µg/mL (≈ 499 µM) | MIC50 [20]: 31.2 µg/mL (≈ 125 µM) | MIC80 [20]: 62.5 µg/mL (≈ 250 µM) | MIC50 [21]: 31.2 µg/mL (≈ 125 µM) | MIC80 [21]: 62.5 µg/mL (≈ 250 µM) | MIC50 [22]: 15.6 µg/mL (≈ 62.3 µM) | MIC80 [22]: 62.5 µg/mL (≈ 250 µM) | MIC50 [23]: 31.2 µg/mL (≈ 125 µM) | MIC80 [23]: 62.5 µg/mL (≈ 250 µM) | MIC50 [24]: 15.6 µg/mL (≈ 62.3 µM) | MIC80 [24]: 62.5 µg/mL (≈ 250 µM) | MIC50 [25]: 15.6 µg/mL (≈ 62.3 µM) | MIC80 [25]: 31.2 µg/mL (≈ 125 µM) | inhibition at 31.2 µg/mL [26]: 80% | inhibition at 31.2 µg/mL [27]: 80% | MIC50 [28]: 15.6 µg/mL (≈ 62.3 µM)
